Measurements as given in ChEMBL document CHEMBL4834390, “Nanomolar-Potency 1,2,4-Triazoloquinoxaline Inhibitors of the Kidney Urea Transporter UT-A1” (J Med Chem, 2018).
The source made the active and inactive calls. The rule behind the calls is not given here.

What was measured:
Urea transporter 2 = target: T1, Urea transporter 2 (Rattus norvegicus, UniProt Q62668); assay: Inhibition of rat UT-A1 expressed in MDCK cells incubated for 15 mins by fluorescence plate reader assay; format: cell-based
T1 sequence (Q62668 whole entry): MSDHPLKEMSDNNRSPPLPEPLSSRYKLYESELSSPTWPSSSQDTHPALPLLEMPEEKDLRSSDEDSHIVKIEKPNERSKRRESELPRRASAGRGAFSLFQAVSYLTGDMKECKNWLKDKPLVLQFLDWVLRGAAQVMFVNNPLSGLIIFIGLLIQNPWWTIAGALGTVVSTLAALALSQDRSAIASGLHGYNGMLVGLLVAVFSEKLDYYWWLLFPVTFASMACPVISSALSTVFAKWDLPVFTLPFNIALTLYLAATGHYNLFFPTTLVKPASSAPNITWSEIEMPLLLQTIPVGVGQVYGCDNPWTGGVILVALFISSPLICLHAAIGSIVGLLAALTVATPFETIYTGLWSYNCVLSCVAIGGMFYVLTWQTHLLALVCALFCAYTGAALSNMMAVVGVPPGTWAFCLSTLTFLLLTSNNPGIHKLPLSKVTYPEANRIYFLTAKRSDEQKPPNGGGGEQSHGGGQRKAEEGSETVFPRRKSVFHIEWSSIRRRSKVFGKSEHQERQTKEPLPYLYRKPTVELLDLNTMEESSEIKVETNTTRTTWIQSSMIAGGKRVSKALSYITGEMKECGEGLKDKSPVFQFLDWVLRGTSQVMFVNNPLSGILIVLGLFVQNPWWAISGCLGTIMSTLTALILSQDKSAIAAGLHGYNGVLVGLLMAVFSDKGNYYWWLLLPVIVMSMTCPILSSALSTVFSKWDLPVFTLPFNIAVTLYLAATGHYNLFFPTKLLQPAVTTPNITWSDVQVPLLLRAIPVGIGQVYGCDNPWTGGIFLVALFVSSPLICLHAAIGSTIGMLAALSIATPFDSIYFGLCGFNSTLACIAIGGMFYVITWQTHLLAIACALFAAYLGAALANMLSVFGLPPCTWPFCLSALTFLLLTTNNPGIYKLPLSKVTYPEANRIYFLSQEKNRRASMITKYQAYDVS

Urea transporter 1 = target: T2, Urea transporter 1 (Rattus norvegicus, UniProt P97689); assay: Inhibition of rat UT-B incubated for 15 mins
T2 sequence (P97689 whole entry): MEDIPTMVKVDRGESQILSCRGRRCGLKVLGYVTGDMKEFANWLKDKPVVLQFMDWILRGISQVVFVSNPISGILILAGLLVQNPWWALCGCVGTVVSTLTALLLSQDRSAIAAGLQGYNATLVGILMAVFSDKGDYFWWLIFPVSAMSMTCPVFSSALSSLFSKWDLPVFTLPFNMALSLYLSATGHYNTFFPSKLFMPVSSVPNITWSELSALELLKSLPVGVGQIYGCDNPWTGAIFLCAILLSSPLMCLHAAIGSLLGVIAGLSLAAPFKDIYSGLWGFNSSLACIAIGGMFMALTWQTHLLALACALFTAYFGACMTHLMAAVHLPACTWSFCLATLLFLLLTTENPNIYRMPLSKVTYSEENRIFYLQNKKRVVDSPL
Summary of the method: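 Rat whole blood diluted to ~1.5% hematocrit in PBS with 1.25 M acetamide and 5 mM glucose; compound incubated 15 min, then cells mixed into isomolar buffer; lysis read by absorbance at 710 nm. Isomolar buffer as non-lysed and 0.7 mM phloretin as lysed control; % lysis computed from these; mean ± SEM, n = 3.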

[1] = Metabolic stability in Sprague-Dawley rat liver microsomes assessed as compound remaining at 5 uM preincubated for 5 mins followed by NADPH addition and measured at 15 mins by LC/MS analysis; format: ADME, Microsome; conditions: time 20 min, read-out: Stabilty
Summary of the method: (§1)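 Compound at 5 µM preincubated 5 min at 37 °C with male Sprague-Dawley rat liver microsomes (1 mg protein/mL) in 0.1 M PBS pH 7.4. 1 mM NADPH then added, incubation continued at 37 °C for set times, then chilled and EtOAc-extracted. Parent compound measured by LC/MS as peak area/internal standard ratio; mean ± SEM, n = 3.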

MDCK = assay: Cytotoxicity against dog MDCK cells at 10 uM after 24 hrs by alamar blue assay; format: cell-based, Canis lupus familiaris
Summary of the method: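 MDCK cells stably co-expressing rat UT-A1, YFP-H148Q/V163S and human AQP1 grown 24 h at 37 °C, then exposed to compound at 10 µM for 24 h; viability read by AlamarBlue; mean ± SEM, n = 3.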

[2] = target: T3, Urea transporter 2 (Rattus norvegicus) (UniProt Q62668); assay: Inhibition of rat UT-A1 expressed in MDCK cells at 0.5 uM by fluorescence plate reader assay; format: cell-based; conditions: time 100-500 sec
T3 sequence (whole entry): T1 sequence (Q62668 whole entry)
Summary of the method: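 MDCK cells stably expressing rat UT-A1, human AQP1 and YFP volume sensor; compound at 0.5 µM added at different times before assay; urea transport followed by YFP fluorescence on a plate reader; DMSO as 0% and phloretin as 100% inhibition.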

[3] = target: T3, Urea transporter 2 (Rattus norvegicus); assay: Reversible inhibition of rat UT-A1 expressed in MDCK cells at 0.5 uM incubated for 15 mins followed by compound washing for 15 mins; format: cell-based
Summary of the method: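 MDCK cells stably expressing rat UT-A1, AQP1 and YFP sensor incubated with 0.5 µM compound for 15 min, washed with PBS for 15 min, then assayed for UT-A1 urea transport by fluorescence plate reader.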

[4] = target: T3, Urea transporter 2 (Rattus norvegicus); assay: Noncompetitive inhibition of rat UT-A1 expressed in MDCK cells assessed as inhibition of urea transport; format: cell-based
[5] = Metabolic stability in Sprague-Dawley rat liver microsomes assessed as compound remaining at 5 uM preincubated for 5 mins followed by NADPH addition and measured at 30 mins by LC/MS analysis; format: ADME, Microsome; conditions: time 35 min, read-out: Stabilty; summary of the method: as §1
Rattus norvegicus [6] = assay: Diuretic activity in Wistar rat assessed as reduction in urine osmolality at 4 mg/kg, iv after 3 hrs; format: functional, organism-based
Summary of the method: (§2)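 Male Wistar rats (250–300 g), acclimated in metabolic cages 3 days (6 h/day). Urine voided spontaneously over 3 h before dosing, then 4 mg/kg iv via catheter in saline with 20% dimethylacetamide and 1.28 mg/mL NaOH, or vehicle. Urine collected 3 h after dosing; volume and osmolality compared with pretreatment (paired t-test); mean ± SEM, n = 4.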

[7] = Drug concentration in Wistar rat serum at 4 mg/kg, iv after 3 hrs by LC/MS analysis; format: ADME, organism-based
Summary of the method: (§3)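 Male Wistar rats (250–300 g) dosed 4 mg/kg iv in saline containing 20% dimethylacetamide and 1.28 mg/mL NaOH. Tail-vein blood taken at 15, 30, 60, 120, 180 min without anticoagulant, serum separated; urine collected 3 h in metabolic cages; samples frozen at –20 °C. LC/MS (ESI positive) quantitation against standards spiked into control rat urine or plasma.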

Rattus norvegicus [8] = assay: Diuretic activity in Wistar rat assessed as increase in urine volume at 4 mg/kg, iv after 3 hrs; format: functional, organism-based; summary of the method: as §2
[9] = Drug concentration in Wistar rat urine at 4 mg/kg, iv after 3 hrs by LC/MS analysis; format: ADME, organism-based; conditions: read-out: Ct; summary of the method: as §3

Row | Compound | IC50 (Urea transporter 2) [nM] | further results
1 | COc1ccc(-c2cccc(-c3ccn(Cc4csc(C)n4)n3)c2)nn1 | 1500 | IC50 (Urea transporter 1): 31 µM
2 | COc1ccc(Cl)cc1S(=O)(=O)Nc1cccc(O)c1 | 6000 | IC50 (Urea transporter 1): 14 µM
3 | CCc1nnc2c(Oc3ccc(NS(=O)(=O)c4cc(C)ccc4C)cc3)nc3ccccc3n12 | 750 | –
4 | CCCc1nnc2c(Oc3ccc(NS(=O)(=O)c4cc(C)ccc4OC)cc3)nc3ccccc3n12 | 400 | –
5 | CC(=O)Nc1ccc(-c2noc(C3CCCN(C(=O)c4ccccc4F)C3)n2)cc1 (stereo unspecified) | 3000 | IC50 (Urea transporter 1): > 50 µM
6 | COc1ccc(Cl)cc1S(=O)(=O)Nc1ccc2nc(SC)sc2c1 | 5000 | IC50 (Urea transporter 1): 10 µM
7 | COc1ccc(C)cc1S(=O)(=O)Nc1ccc(Oc2nc3ccccc3n3c(C(C)C)nnc23)cc1 | 500 | –
8 | COc1ccc(Cl)c(S(=O)(=O)Nc2cccc(Nc3nc4ccccc4n4cnnc34)c2)c1 | > 20000 | –
9 | O=S(=O)(Nc1ccc(Oc2nc3ccccc3n3cnnc23)cc1)c1ccccc1OC(F)(F)F | 20000 | –
10 | COc1ccc(Cl)cc1S(=O)(=O)Nc1ccc(Oc2nc3ccccc3n3c(C)nnc23)cc1 | > 20000 | –
11 | CCCCc1nnc2c(Oc3ccc(NS(=O)(=O)c4cc(C)ccc4OC)cc3)nc3ccccc3n12 | 400 | –
12 | COC(=O)c1sc2nc3c(cc2c1N)CN(Cc1ccccc1)CC3 | 3000 | IC50 (Urea transporter 1): 3 µM
13 | COc1ccc(Cl)cc1S(=O)(=O)Nc1ccc(Oc2nc3cc(Cl)c(Cl)cc3n3cnnc23)cc1 | > 20000 | –
14 | COc1ccc(Cl)c(S(=O)(=O)Nc2ccc(Nc3nc4ccccc4n4cnnc34)cc2)c1 | > 20000 | –
15 | CCCCc1nnc2c(Oc3ccc(NS(=O)(=O)c4cc(Cl)ccc4OC)cc3)nc3ccccc3n12 | 200 | –
16 | Cc1ccc(C)c(S(=O)(=O)Nc2ccc(Oc3nc4ccccc4n4c(C)nnc34)cc2)c1 | > 20000 | –
17 | O=S(=O)(Nc1ccc(Oc2nc3ccccc3n3cnnc23)cc1)c1ccccc1Cl | 5000 | –
18 | COc1ccc(Cl)c(S(=O)(=O)Nc2cccc(Oc3nc4ccccc4n4cnnc34)c2)c1 | > 20000 | –
19 | CCCc1nnc2c(Oc3ccc(NS(=O)(=O)c4cc(C)ccc4C)cc3)nc3ccccc3n12 | 500 | –
20 | Cc1ccc(C)c(S(=O)(=O)Nc2ccc(Oc3nc4ccccc4n4cnnc34)cc2)c1 | 1500 | –
21 | COc1ccc(Cl)cc1S(=O)(=O)Nc1ccc(Oc2nc3cc(C)c(C)cc3n3cnnc23)cc1 | 2700 | –
22 | CCc1nnc2c(Oc3ccc(NS(=O)(=O)c4cc(Cl)ccc4OC)cc3)nc3ccccc3n12 | 500 | –

Row | Compound | IC50 (Urea transporter 2) [nM] | further results
23 | Cc1ccccc1S(=O)(=O)Nc1ccc(Oc2nc3ccccc3n3cnnc23)cc1 | 8000 | –
24 | COc1ccc(Cl)cc1S(=O)(=O)Nc1cccc(Oc2nc3ccccc3n3cnnc23)c1 | > 20000 | –
25 | CCCc1nnc2c(Oc3ccc(NS(=O)(=O)c4cc(Cl)ccc4OC)cc3)nc3cc(C)c(C)cc3n12 | 400 | remaining at 0.25 h, 5 µM [1]: 25%
26 | CCOc1nnc2c(Oc3ccc(NS(=O)(=O)c4cc(C)ccc4OC)cc3)nc3ccccc3n12 | 1500 | –
27 | COc1ccc(C)cc1S(=O)(=O)Nc1ccc(Oc2nc3cc(F)c(F)cc3n3cnnc23)cc1 | 1500 | –
28 | O=S(=O)(Nc1ccc(Oc2nc3ccccc3n3cnnc23)cc1)c1cccc(Cl)c1 | > 20000 | –
29 | COc1ccc(Cl)c(S(=O)(=O)Nc2ccc(Oc3nc4ccccc4n4cnnc34)cc2)c1 | > 20000 | –
30 | CCCc1nnc2c(Oc3ccc(NS(=O)(=O)c4cc(Cl)ccc4OC)cc3)nc3ccccc3n12 | 150 | remaining at 0.25 h, 5 µM [1]: 40%; Activity (MDCK): Non-Toxic; inhibition [2]: Active; inhibition [3]: Active; inhibition [4]: Active; IC50 (Urea transporter 1): 2 µM
31 | CCOc1nnc2c(Oc3ccc(NS(=O)(=O)c4cc(Cl)ccc4OC)cc3)nc3ccccc3n12 | 1200 | –
32 | COc1ccc(Cl)cc1S(=O)(=O)Nc1ccc(Oc2nc3cc(F)c(F)cc3n3cnnc23)cc1 | 1200 | –
33 | CCCCc1nnc2c(Oc3ccc(NS(=O)(=O)c4cc(C)ccc4C)cc3)nc3ccccc3n12 | 800 | –
34 | COc1ccc(Cl)cc1S(=O)(=O)Nc1ccc(Oc2nc3cc(C)c(C)cc3n3c(C(C)C)nnc23)cc1 | 1200 | –
35 | CCc1nnc2c(Oc3ccc(NS(=O)(=O)c4cc(Cl)ccc4OC)cc3)nc3cc(C)c(C)cc3n12 | 1400 | –
36 | COc1ccc(C)cc1S(=O)(=O)Nc1ccc(Oc2nc3ccccc3n3cnnc23)cc1 | 1100 | –
37 | CCc1nnc2c(Oc3ccc(NS(=O)(=O)c4cc(C)ccc4OC)cc3)nc3ccccc3n12 | 700 | –
38 | COc1ccc(Cl)cc1S(=O)(=O)Nc1ccc(Oc2nc3ccccc3n3c(C(C)C)nnc23)cc1 | 300 | –
39 | O=C(Nc1ccon1)c1cc(-c2ccccc2)nc2ccccc12 | 2000 | IC50 (Urea transporter 1): > 100 µM
40 | COc1ccc(Cl)cc1S(=O)(=O)Nc1ccc(Nc2nc3ccccc3n3cnnc23)cc1 | > 20000 | –
41 | CCCc1nnc2c(Oc3ccc(NS(=O)(=O)c4cc(Cl)ccc4OC)cc3)nc3cc(F)c(F)cc3n12 | 300 | remaining at 0.5 h, 5 µM [5]: 60%; Activity (MDCK): Non-Toxic; Activity (Rattus norvegicus [6]): Active; concentration at 3 h [7]: > 2000 nM; Activity (Rattus norvegicus [8]): Active; concentration at 3 h [9]: 6 µM; IC50 (Urea transporter 1): 0.8 µM
42 | Cc1ccc(C)c(S(=O)(=O)Nc2ccc(Oc3nc4ccccc4n4c(C(C)C)nnc34)cc2)c1 | 600 | –
43 | COc1ccc(Cl)cc1S(=O)(=O)Nc1ccc(Oc2nc3ccccc3n3cnnc23)cc1 | 800 | Activity (MDCK): Non-Toxic; IC50 (Urea transporter 1): 4 µM
44 | COc1ccc(C)cc1S(=O)(=O)Nc1ccc(Oc2nc3ccccc3n3c(C)nnc23)cc1 | > 20000 | –
